Dyrk1A ADPGlo: rat Dyrk1A kinase inhibitors, primary screen, biochemical, single point, plate reader. actives 0.43% (n = 310,000). AID 504441, 2011. ADP-Glo luminescence, NFATc1 peptide. inhibition, % at 12.5 µM. Dual specificity tyrosine-phosphorylation-regulated kinase 1A (Rattus norvegicus), Q63470; in the data active = inhibition above about 50%
CAL PDZ FP-1: untagged CAL PDZ binding inhibitors, primary screen, biochemical, fluorescence polarization, HTS; Golgi-associated PDZ and coiled-coil motif-containing protein (Homo sapiens), Q9HD26; purified CAL PDZ, TMR-peptide fluorescence polarization, 1 h; inhibition, % at 24.9 µM; actives 0.92% (n = 300,000); AID 602252, 2012;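 active = mean inhibition of at least 30% with at least half of replicates also reaching 30%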
ARNT TACC3 PPI: disruptors of ARNT/TACC3 protein interaction, primary screen, biochemical, AlphaScreen, single concentration; Transforming acidic coiled-coil-containing protein 3 (Homo sapiens), Q9Y6A5; AlphaScreen His-ARNT PAS-B/GST-TACC3 binding, luminescence; TACC3 fragment carries E629A point mutation; inhibition, % at 9.99 µM; actives 0.66% (n = 390,000);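 active = mean inhibition of replicates at least 50% and at least half of replicates each reaching 50%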
CAL PDZ FP-2: CAL PDZ peptide-binding inhibitors, primary screen, biochemical, fluorescence polarization, Cer-tagged CAL PDZ, HTS; Golgi-associated PDZ and coiled-coil motif-containing protein (Homo sapiens), Q9HD26; purified CAL PDZ, TMR-peptide fluorescence polarization, 1 h; inhibition, % at 20 µM; actives 0.02% (n = 330,000); AID 504414, 2011;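 active = highest replicate inhibition of at least 40%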
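System: tagged CAL PDZ domain. Schedule: 1 h room-temperature incubation prior to read. Signal: fluorescence polarization (mP). Measure: percent inhibition from loss of millipolarization.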
A number is an active result; 0 = inactive; - = no result shown; + = active, no number. The list is not random: actives were taken first. Their share in the collection is about 1.4%.

SMILES | Dyrk1A ADPGlo | CAL PDZ FP-1 | ARNT TACC3 PPI | CAL PDZ FP-2
O=C(NNc1ccccc1[N+](=O)[O-])Nc1ccc(Cl)c(Cl)c1 | 0 | 0 | 0 | 0
CC(C)NC(=O)N(C)C[C@@H]1Oc2c(NS(=O)(=O)c3ccccc3)cccc2C(=O)N([C@H](C)CO)C[C@H]1C | - | - | 0 | -
Cc1cccc(-n2nc(C)c3c2NC2=C(C(=O)CCC2)C3c2ccccn2)c1 (configuration not stated) | 0 | 79.2 | 0 | -
CC1=NN(c2ccc([N+](=O)[O-])cc2)C(=O)C1 | - | - | 45.4 | 0
CCOC(=O)c1ccc(NC(=S)Nc2cccc(C)n2)cc1 | 0 | - | 0 | 0
CN1c2ccc(Br)cc2[C@H]2[C@H](CCN2C(=O)C2CCOCC2)[C@@H]1CO | - | - | 0 | -
CC(C)CC#Cc1cnc2c(c1)C(=O)N([C@H](C)CO)C[C@@H](C)[C@@H](CN(C)S(=O)(=O)c1cn(C)cn1)O2 | - | - | 0 | -
Oc1ccc(Cl)cc1C1=Nc2ccccc2N=C(c2ccco2)C1 | 0 | 0 | 0 | 0
CCc1ccc(CN(C)C(=O)C2CCC(=O)N(CCc3ccc(OC)cc3)C2)nc1 (configuration not stated) | 0 | 0 | 0 | 0
CCCn1c(=C(C#N)C#N)s/c(=C2\C=Cc3ccccc3N2CC)c1=O | 0 | 54.9 | 0 | 0
O=c1ccc2[n+]([O-])c3ccc(O)cc3oc-2c1 | - | 71 | 0 | 43
N#C/C(=C\c1c(N2CCCCC2)nc2ccccn2c1=O)S(=O)(=O)c1ccccc1 | 0 | 55 | 0 | 0
O=C(O)c1ccc(/C=N/NC(=O)c2cc3ccccc3cc2O)cc1 | - | 45.8 | 0 | 0
C/C=C/c1ccc([C@@H]2[C@H](CO)N(Cc3ccccn3)[C@H]2CNC(=O)CC)cc1 | - | - | 30 | -
COc1cccc(CNC(=O)C[C@@H]2CC[C@@H](NC(C)=O)[C@@H](CO)O2)c1 | - | - | 0 | -
O=C(O)c1ccccc1OCCOc1ccccc1C(=O)O | - | 0 | 50.0 | 0
COc1ccc(C(=O)N2CCC(C(=O)c3ccc(F)cc3)CC2)cc1 | 0 | 0 | 0 | 0
Oc1cc(-c2cccnc2)cc2cccnc12 | 0 | 0 | 65.0 | 0
COc1ccc(S(=O)(=O)N(C)C[C@H]2Oc3ccc(NC(=O)Cn4cnnn4)cc3C(=O)N([C@@H](C)CO)C[C@@H]2C)cc1 | - | - | 0 | -
CC(Cc1cccnc1)NC(=O)c1ccccc1OC1CCN(S(C)(=O)=O)CC1 (configuration not stated) | 0 | 31 | 0 | 0
COc1cc(CNCc2ccccn2)ccc1OCC(=O)NC1CCCCC1 | 0 | 0 | 47 | 0
COc1cccc(-c2ccc3c(c2)[C@H]2[C@H](CCN2C(=O)NC2CCCC2)[C@H](CO)N3C)c1 | - | - | + | -
COc1ccc(OC)c(/C=N/Nc2nncn2/N=C/c2cc(OC)ccc2OC)c1 | 0 | 0 | 0 | 0
CCN1CCN(S(=O)(=O)c2ccc(Cl)c(C(=O)Oc3ccc(CC(=O)OC)cc3)c2)CC1 | 0 | 80 | 0 | 0
CCCc1nc2c([nH]1)c(=O)n(C)c(=O)n2C | 0 | 0 | 0 | 0
SMILES | Dyrk1A ADPGlo | CAL PDZ FP-1 | ARNT TACC3 PPI | CAL PDZ FP-2
O=C1CCCC(=O)C1=Cc1c[nH]c2ccccc12 | 0 | 70 | 0 | 0
N#Cc1ccc(NC(=O)NN2CCCCCC2)cc1 | - | 82.2 | 0 | 0
Cc1noc(C)c1S(=O)(=O)Nc1ccc2c(c1)C(=O)N([C@H](C)CO)C[C@@H](C)[C@@H](CN(C)C(=O)NC1CCCCC1)OCCCC[C@@H](C)O2 | - | - | 0 | -
COc1ccc(CCNC(=O)c2ccc(Br)cc2)cc1 | 0 | 41.8 | 0 | -
COC(=O)Cc1c(O)ccn(Cc2ccccc2OC)c1=O | 0 | 47 | 0 | 0
COc1ccc(N=C(N)SCc2ccccn2)cc1 | 0 | - | 55 | 0
c1ccc(Nc2ccccn2)cc1 | 0 | 0 | 0 | 0
Cc1ccc(S(=O)(=O)N(C)C[C@@H]2OCCCC[C@H](C)Oc3ccc(NC(=O)Cc4ccccc4)cc3C(=O)N([C@H](C)CO)C[C@@H]2C)cc1 | - | - | 0 | -
O=C1CN(C(=O)COc2c(F)c(F)cc(F)c2F)c2ccccc2N1 | 0 | 0 | 0 | 0
Cc1ccn2c(Nc3ccc4c(c3)OCO4)c(-c3ccccn3)nc2c1 | 0 | 0 | 66.2 | 0
COc1ccc(CNC(=O)CN2C(=O)NC(C)(c3cccc4ccccc34)C2=O)cc1OC (configuration not stated) | 0 | 41.3 | 0 | 0
CCOc1ccccc1NC(=O)N1CCCC(c2nc(-c3ccc(C)o3)no2)C1 (configuration not stated) | 0 | 76 | 0 | 0
O=C(C[C@H]1C[C@@H]2c3cc(NC(=O)C4CCOCC4)ccc3O[C@@H]2[C@@H](CO)O1)NC1CCCC1 | - | - | 0 | -
Cc1ccc(-c2cc(C(=O)NC3CCCC3)no2)cc1 | 0 | - | 0 | 0
COc1ccc(C(=O)Nc2nnc(C3=COCCO3)o2)cc1 | 0 | 0 | 58.1 | 0
COc1ccc(S(=O)(=O)N2C[C@@H](O)COC[C@@H]3O[C@@H](CC(=O)NCc4ccc(Cl)c(Cl)c4)CC[C@H]32)cc1 | - | - | 0 | -
O=C(CNC(=O)c1cccc([N+](=O)[O-])c1)NC1CCCc2ccccc21 (configuration not stated) | - | 35.4 | - | 0
Cn1c(=O)cc(OCC(=O)NCCCN2CCN(Cc3ccccc3)CC2)c2ccccc21 | 0 | 39 | - | 0
OCC1(Cc2ccc(Cl)cc2)CCN(Cc2ccc(F)c(F)c2)CC1 | 0 | 65.9 | 0 | 0
COc1cc2c(cc1OC)-c1cc(Nc3ccc(C(=O)O)cc3)nc(=O)n1CC2 | 0 | 0 | 46.3 | 0
CO[C@@H]1CN(C)C(=O)c2cc(NC(=O)Nc3ccccc3Cl)ccc2OC[C@@H](C)N(C)C[C@H]1C | - | - | 0 | -
CCOc1cc(C2NN=C(c3ccc(C)cc3)S2)ccc1O (configuration not stated) | 0 | 0 | 0 | 0
Cc1ccc(S(=O)(=O)N(C)C[C@@H]2Oc3c(NC(=O)NC4CCCCC4)cccc3C(=O)N([C@H](C)CO)C[C@@H]2C)cc1 | - | - | + | -
C[C@@H]1CN([C@H](C)CO)C(=O)Cc2cc(NC(=O)CCN3CCOCC3)ccc2O[C@H]1CN(C)S(C)(=O)=O | - | - | 0 | -
O=C(COc1ccc(Cl)cc1)Nc1nnc(C2=COCCO2)o1 | 0 | 0 | 47.0 | 0
SMILES | Dyrk1A ADPGlo | CAL PDZ FP-1 | ARNT TACC3 PPI | CAL PDZ FP-2
O=C(N[C@H]1CC[C@@H](CCn2cc(Cc3ccccc3)nn2)O[C@@H]1CO)c1ccccn1 | - | - | 0 | -
O=C(Nc1ccc(F)cc1)C1CCCN1S(=O)(=O)c1cccc2nsnc12 (configuration not stated) | 0 | 128 | 0 | 0
O=C(O)C1Cc2ccccc2CN1S(=O)(=O)/C=C/c1ccccc1 (configuration not stated) | 0 | - | 46.3 | 0
C(=N\Nc1nc2ccccc2[nH]1)/c1ccccc1 | 0 | 0 | 0 | 0
O=C(CN1C(=O)C2C3C=CC(C3)C2C1=O)OCC(=O)c1ccc(Cl)cc1 (configuration not stated) | - | 74 | 0 | 0
C[C@@H]1CCCCO[C@H](CN(C)Cc2ccccc2)[C@@H](C)CN([C@@H](C)CO)C(=O)c2cc(NC(=O)Cc3ccccc3)ccc2O1 | - | - | 0 | -

Bioassay records from PubChem BioAssay.
